From PMC9128166 (Cancer Science, 2022)
Where “and” joins values, the source holds several entries; their conditions need not be identical. Identical values can stand only once. Entries after “also recorded” stand apart in the source; their conditions may differ. Like-named read-outs stand apart in the source and are kept apart here.

Key:
[1] = format: in vivo, Japanese patients
[2] = cited from earlier work
[3] = tested on: plasma proteins associated with PI3Kδ inhibition; experiment: Plasma proteomic pharmacodynamic biomarkers; format: in vivo, Japanese patients
[4] = Urine pharmacokinetics of parsaclisib, cycle 1 day 15; format: in vivo, Japanese patients
[5] = tested on: relapsed or refractory marginal zone lymphoma; experiment: Investigator-assessed response; format: in vivo, Japanese patients
In short: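 Investigator-assessed response by Lugano criteria in the full analysis set (all treated patients). Patients received 10 or 20 mg QD orally for 8 weeks, then the same dose QW. CT, FDG-PET or PET-CT was chosen by subtype, using the same technique as at screening. Scans ran every 8 weeks through week 24, every 12 weeks through week 96, then every 24 weeks until progression.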

[6] = Any postbaseline abnormality, N = 17
[7] = Worst grade postbaseline Grade 3, N = 17
[8] = Worst grade postbaseline Grade 4, N = 17
[9] = among 16 patients with grade 0 at baseline
[10] = previous studies, patients with NHL
[11] = two responders with MZL, individual values

CCOc1c([C@H](C)n2nc(C)c3c(N)ncnc32)cc(Cl)c(F)c1[C@@H]1CNC(=O)C1 [parsaclisib]
treatment‐emergent new or worsening decreased neutrophils to grade 3 or 4 ([1]; 5 of 17 patients, all during first 8 weeks): 29.4% | Alanine aminotransferase (increased) [1, 6]: 7 (41.2) n (%) | Albumin (decreased) [1, 6]: 9 (52.9) n (%) | Alkaline phosphatase (increased) [1, 6]: 7 (41.2) n (%) | Aspartate aminotransferase (increased) [1, 6]: 7 (41.2) n (%) | Calcium (decreased) [1, 6]: 8 (47.1) n (%) | Creatinine (increased) [1, 6]: 17 (100.0) n (%) | Leukocytes (decreased) [1, 6]: 9 (52.9) n (%) | Neutrophils (decreased) [1, 6]: 12 (70.6) n (%) | Platelets (decreased) [1, 6]: 7 (41.2) n (%) | Potassium (increased) [1, 6]: 5 (29.4) n (%) | Sodium (decreased) [1, 6]: 5 (29.4) n (%) | Alanine aminotransferase (increased) [1, 7]: 0 (0.0) n (%) | Albumin (decreased) [1, 7]: 0 (0.0) n (%) | Alkaline phosphatase (increased) [1, 7]: 0 (0.0) n (%) | Aspartate aminotransferase (increased) [1, 7]: 0 (0.0) n (%) | Calcium (decreased) [1, 7]: 0 (0.0) n (%) | Creatinine (increased) [1, 7]: 0 (0.0) n (%) | Leukocytes (decreased) [1, 7]: 0 (0.0) n (%) | Neutrophils (decreased) [1, 7]: 4 (23.5) n (%) | Platelets (decreased) [1, 7]: 0 (0.0) n (%) | Potassium (increased) [1, 7]: 0 (0.0) n (%) | Sodium (decreased) [1, 7]: 0 (0.0) n (%) | Alanine aminotransferase (increased) [1, 8]: 0 (0.0) n (%) | Albumin (decreased) [1, 8]: 0 (0.0) n (%) | Alkaline phosphatase (increased) [1, 8]: 0 (0.0) n (%) | Aspartate aminotransferase (increased) [1, 8]: 0 (0.0) n (%) | Calcium (decreased) [1, 8]: 0 (0.0) n (%) | Creatinine (increased) [1, 8]: 0 (0.0) n (%) | Leukocytes (decreased) [1, 8]: 0 (0.0) n (%) | Neutrophils (decreased) [1, 8]: 1 (5.9) n (%) | Platelets (decreased) [1, 8]: 0 (0.0) n (%) | Potassium (increased) [1, 8]: 0 (0.0) n (%) | Sodium (decreased) [1, 8]: 0 (0.0) n (%) | shifts to increased ALT, grade 1 [1, 9]: 5 patients | shifts to increased ALT, grade 2 [1, 9]: 2 patients | shifts to increased AST, grade 1 [1, 9]: 7 patients | treatment‐emergent elevations of ALT or AST to grade 3 or 4 ([1]; human, in vivo): No treatment‐emergent worsening in aminotransferase elevations to grade 3 or 4; also recorded: no treatment‐emergent elevations of ALT or AST to grade 3 or 4 | elevation in ALT ([1]; shifts to grade 1 or 2): 41.2% | elevation in AST ([1]; shifts to grade 1 or 2): 41.2% | decreases in neutrophil count to grade 3 or 4 ([2]; previous studies, patients with FL or MZL): 13–14% | ALT elevation [2, 10]: 13–26% | AST elevation [2, 10]: 17–23% | cough (TEAE) ([2]; primarily Western populations): 17–22% | nausea (TEAE) ([2]; primarily Western populations): 14–26% | pyrexia (TEAE) ([2]; primarily Western populations): 13–17% | rash (TEAE) ([2]; primarily Western populations): 14–22% | diarrhea (TEAE) ([2]; prior studies, primarily Western populations): 20–44% | parsaclisib‐responsive proteins after transition to QW dosing ([3]; 10 mg or 20 mg QW, weeks 12 and 24): reverted partially or completely to baseline expression levels | plasma proteins significantly changed following 4 weeks or 8 weeks of QD parsaclisib dosing ([3]; FL and MZL (n = 11), approximately 1000 proteins analysed): 23 plasma proteins | Fe,0-8h (unchanged parsaclisib recovered in urine) ([4]; Total, cycle 1 day 15, n 14, mean ± SD (text: mean (range))): 12.1 (5.4–20.4) % | CL renal ([4]; human, urine, oral): 6.67 mL/min | BOR, CMR/CR ([5]; MZL (n = 2)): 0 (0.0) n (%) | BOR, NMR/SD ([5]; MZL (n = 2)): 0 (0.0) n (%) | BOR, PMD/PD ([5]; MZL (n = 2)): 0 (0.0) n (%) | BOR, PMR/PR ([5]; MZL (n = 2)): 2 (100) n (%) | Objective response ([5]; MZL (n = 2)): 2 (100.0) n (%) | BOR, Not assessed ([5]; MZL (n = 2), no postbaseline response data available): 0 (0.0) n (%) | ORR ([5]; MZL, 2 of 2 patients): 100% | observed PFS [5, 11]: 16.7 months and 22.0 months | observed response duration [5, 11]: 14.8 months and 16.8 months
